Source: ChEMBL document CHEMBL2424598, “Identification and optimization of pteridinone Toll-like receptor 7 (TLR7) agonists for the oral treatment of viral hepatitis” (J Med Chem, 2013)
Calls of active or inactive are those of the source. The rule behind the calls is not given here.

How the values were obtained:
Cynomolgus monkey [1] = assay: Agonist activity at […] in po dosed cynomolgus monkey assessed as increase of serum IFNalpha level after 1 to 24 hrs by ELISA; assay type: functional, organism-based; details: Macaca fascicularis
In short: (§1)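 Healthy male cynomolgus monkeys, n = 3 per group, dosed either by 30 min iv infusion or orally. Serum was sampled predose and at 1, 2, 4, 8, 12 and 24 h postdose. IFN-α was measured by species-specific ELISA (limit of detection 130 pg/mL) and reported as mean peak serum level ± SD.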

Cynomolgus monkey [2] = assay: Agonist activity at […] in cynomolgus monkey assessed as increase of serum IFNalpha level at 1 mg/kg, po after 1 to 24 hrs by ELISA; assay type: functional, Macaca fascicularis; in short: as §1
[3] = Cmax in cynomolgus monkey at 0.1 mg/kg, po; assay type: ADME, organism-based, Macaca fascicularis; design: dose 0.1 mg/kg, route oral; details: in vivo
In short: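 Male cynomolgus monkeys, n = 3 per group, received a 30 min iv infusion or an oral dose. Compound was measured in serum (limit of quantitation 0.04 ng/mL), and Cmax is reported as the group mean.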

[4] = Half life in mouse liver microsomes; assay type: ADME, Microsome
Toll-like receptor 8 = target: T1, Toll-like receptor 8 (Homo sapiens, UniProt Q9NR97); assay: Agonist activity at human TLR8 expressed in HEK293 cells by reporter based assay; assay type: cell-based
T1 sequence (Q9NR97 whole entry): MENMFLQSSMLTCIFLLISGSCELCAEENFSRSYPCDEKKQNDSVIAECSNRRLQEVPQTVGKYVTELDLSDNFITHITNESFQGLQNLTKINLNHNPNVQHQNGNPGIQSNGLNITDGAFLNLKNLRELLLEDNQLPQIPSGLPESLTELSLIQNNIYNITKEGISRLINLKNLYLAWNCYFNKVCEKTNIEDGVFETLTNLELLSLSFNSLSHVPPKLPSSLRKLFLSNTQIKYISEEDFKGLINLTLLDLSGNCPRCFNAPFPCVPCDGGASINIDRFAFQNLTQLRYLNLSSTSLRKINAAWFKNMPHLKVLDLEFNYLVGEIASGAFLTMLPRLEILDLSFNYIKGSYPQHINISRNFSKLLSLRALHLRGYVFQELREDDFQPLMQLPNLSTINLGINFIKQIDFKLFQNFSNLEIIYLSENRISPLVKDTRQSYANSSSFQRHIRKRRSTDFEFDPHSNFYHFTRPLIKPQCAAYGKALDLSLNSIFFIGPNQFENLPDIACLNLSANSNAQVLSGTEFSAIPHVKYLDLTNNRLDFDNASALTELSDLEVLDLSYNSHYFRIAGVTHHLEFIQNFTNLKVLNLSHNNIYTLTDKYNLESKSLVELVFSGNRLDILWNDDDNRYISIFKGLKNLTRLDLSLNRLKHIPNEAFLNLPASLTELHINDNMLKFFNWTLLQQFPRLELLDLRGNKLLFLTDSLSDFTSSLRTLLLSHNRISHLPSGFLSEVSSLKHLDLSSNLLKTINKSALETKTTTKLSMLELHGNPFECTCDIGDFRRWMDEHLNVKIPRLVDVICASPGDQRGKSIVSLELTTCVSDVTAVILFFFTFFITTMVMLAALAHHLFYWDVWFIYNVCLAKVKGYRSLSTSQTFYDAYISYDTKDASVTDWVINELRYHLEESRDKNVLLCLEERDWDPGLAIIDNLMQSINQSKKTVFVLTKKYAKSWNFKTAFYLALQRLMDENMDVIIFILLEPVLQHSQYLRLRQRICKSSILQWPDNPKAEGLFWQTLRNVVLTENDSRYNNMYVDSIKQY
In short: (§2)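 HEK293 reporter cell lines, each expressing a single human TLR, with compound titrated up to 100 μM. EC50 taken for TLR7 and TLR8 activation.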

Toll-like receptor 7 = target: T2, Toll-like receptor 7 (Homo sapiens, UniProt Q9NYK1); assay: Agonist activity at human TLR7 expressed in HEK293 cells by reporter based assay; assay type: cell-based; in short: as §2
T2 sequence (Q9NYK1 whole entry): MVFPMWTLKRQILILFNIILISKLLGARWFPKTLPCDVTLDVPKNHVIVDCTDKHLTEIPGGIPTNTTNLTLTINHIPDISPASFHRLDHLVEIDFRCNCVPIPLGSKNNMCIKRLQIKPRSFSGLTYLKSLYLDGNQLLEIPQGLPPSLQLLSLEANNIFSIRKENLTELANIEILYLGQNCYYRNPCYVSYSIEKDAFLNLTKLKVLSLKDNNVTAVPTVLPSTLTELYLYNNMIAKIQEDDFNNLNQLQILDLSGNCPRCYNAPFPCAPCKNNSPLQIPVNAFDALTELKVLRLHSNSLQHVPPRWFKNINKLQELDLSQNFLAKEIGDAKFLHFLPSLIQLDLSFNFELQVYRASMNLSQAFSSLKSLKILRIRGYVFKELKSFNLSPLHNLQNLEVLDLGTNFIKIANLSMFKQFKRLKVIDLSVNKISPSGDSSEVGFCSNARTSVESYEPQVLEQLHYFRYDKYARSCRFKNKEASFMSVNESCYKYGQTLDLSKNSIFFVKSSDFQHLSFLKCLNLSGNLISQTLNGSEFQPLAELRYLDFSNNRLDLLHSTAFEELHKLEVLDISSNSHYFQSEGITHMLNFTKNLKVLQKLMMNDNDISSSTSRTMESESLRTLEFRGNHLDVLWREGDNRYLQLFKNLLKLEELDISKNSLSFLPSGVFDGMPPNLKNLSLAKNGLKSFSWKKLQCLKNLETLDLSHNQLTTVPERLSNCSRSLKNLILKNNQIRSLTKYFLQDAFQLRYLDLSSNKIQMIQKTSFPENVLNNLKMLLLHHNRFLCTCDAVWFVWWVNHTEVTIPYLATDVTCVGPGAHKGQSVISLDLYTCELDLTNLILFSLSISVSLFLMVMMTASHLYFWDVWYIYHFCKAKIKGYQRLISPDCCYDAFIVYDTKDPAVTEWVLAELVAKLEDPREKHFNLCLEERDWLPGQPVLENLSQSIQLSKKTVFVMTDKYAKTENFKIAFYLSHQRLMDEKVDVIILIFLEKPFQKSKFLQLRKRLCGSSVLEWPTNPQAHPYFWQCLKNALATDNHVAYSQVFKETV

[5] = target: T3, Toll-like receptor 8 (Homo sapiens) (UniProt Q9NR97); assay: Agonist activity at TLR8-mediated TNFalpha production in human PBMC assessed as minimum concentration of compound necessary to generate >3 fold of cytokine levels relative to control
T3 sequence (whole entry): T1 sequence (Q9NR97 whole entry)
In short: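 Cryopreserved human PBMCs from leukapheresis of one healthy donor, chosen as a consistent responder to TLR7 stimulation; 24 h incubation with compound over an eight-point concentration range. TNF-α read from dose-response curves. MEC is the lowest concentration giving cytokine levels at least 3-fold above untreated control cultures.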

Homo sapiens = species: Homo sapiens; assay: Selectivity ratio of MEC for TLR8-mediated TNFalpha production in human PBMC to MEC for TLR7-mediated IFNalpha production in human PBMC
In short: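 Cryopreserved human PBMCs came from leukapheresis of a single healthy donor selected as a consistent responder. Cells were incubated with compound for 24 h over an eight-point concentration range, and cytokine release was measured. MEC is the lowest concentration giving cytokine levels at least 3-fold above untreated cultures, determined per cytokine.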

Cynomolgus monkey [6] = assay: Agonist activity at […] in cynomolgus monkey assessed as increase of serum TNFalpha level at 0.3 to 1 mg/kg after 1 to 24 hrs by ELISA; details: Macaca fascicularis

Cmax [3]: 1.6 ng/mL
half-life [4]: 4.9 min
EC50 (Toll-like receptor 8): 9 µM
EC50 (Toll-like receptor 7): 290 nM
MEC [5]: 3.65 µM
Ratio (Homo sapiens): 100
Structure (SMILES): CCCCOc1nc(N)c2c(n1)N(Cc1cccc(CN3CCCC3)c1)CC(=O)N2 [VESATOLIMOD]
Activity (Cynomolgus monkey [1]): Dose-dependent effect
Activity (Cynomolgus monkey [2]): 22367 pg/mL
Activity (Cynomolgus monkey [6]): inactive
